We go through 8 compounds from paper PMC3832383 (Drug Design, Development and Therapy, 2013).

In brackets after ≈: the same amount, converted by molar mass.

The first experiment relates to P. falciparum strain NF54. In words: [3H]hypoxanthine incorporation assay, unsynchronized parasites. The class given is cell-based. The conditions noted are these: Plasmodium falciparum, NF54, 72 h. The essentials: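 Two ways of diluting the 10 mg/mL stock were compared. In one, the stock went straight into hypoxanthine-free medium. In the other, it was diluted 1/50 in co-solvent, then 1/100 and 1/2 in hypoxanthine-free medium.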
With `COc1ccc2nc3cc(Cl)ccc3c(Nc3cc(CN4CCCC4)c(O)c(CN4CCCC4)c3)c2n1` [pyronaridine], the IC50 came to 2.6 ng/mL (≈ 0.00502 µM).

With `CCc1nc(N)nc(N)c1-c1ccc(Cl)cc1` [pyrimethamine], the IC50 amounted to 3 ng/mL (≈ 0.0121 µM).

In the case of `C[C@@H]1CC[C@H]2[C@@H](C)C(=O)O[C@@H]3O[C@@]4(C)CC[C@@H]1[C@]32OO4` [artemisinin], the IC50 amounted to 3 ng/mL (≈ 0.0106 µM).

`CCN(CC)Cc1cc(Nc2ccnc3cc(Cl)ccc23)ccc1O` [amodiaquine] had an IC50 of 1.5 ng/mL (≈ 0.00422 µM).

In the case of `OC(c1cc(C(F)(F)F)nc2c(C(F)(F)F)cccc12)C1CCCCN1` (stereo not drawn) [mefloquine], the IC50 came to 4.1 ng/mL (≈ 0.0108 µM).

Regarding `Clc1ccc2c(N3CCN(CCCN4CCN(c5ccnc6cc(Cl)ccc56)CC4)CC3)ccnc2c1` [piperaquine], the IC50 stood at 7.8 ng/mL (≈ 0.0146 µM).

A further experiment concerns P. falciparum strain NF54.
Experiment: not given
The conditions noted are these: unsynchronized NF54; cited from earlier work.
Consider `[H]/N=C(\N/C(=N/[H])Nc1ccc(Cl)cc1)NC(C)C` [proguanil], for which the IC50 is reported as 440 ng/mL (≈ 1.73 µM).

As to `O=C1C(O)=C([C@H]2CC[C@H](c3ccc(Cl)cc3)CC2)C(=O)c2ccccc21` [atovaquone], the IC50 is 0.38 ng/mL (≈ 0.00104 µM).

The test system of the next experiment is Plasmodium falciparum strain NF54 (rings, trophozoites, schizonts). The experiment in a line: In vitro assessment of stage-specific activity, synchronous cultures. The conditions noted are these: control drug; data not shown. The experiment is classed as cell-based. The method in brief: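 P. falciparum NF54 synchronized by two 5% D-sorbitol treatments, with intervals set to give rings (>80%, ≤6 h old), trophozoites (≥80%, ≤20 h) or early schizonts (≤36 h). Stages were exposed 6 or 24 h to two-fold dilutions (final 250–7.81 ng/mL) in hypoxanthine-free medium, co-solvent <0.5%, then washed and assessed by [3H]hypoxanthine incorporation. Values are mean ± SD of 3–4 independent experiments.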
Consider `CCc1nc(N)nc(N)c1-c1ccc(Cl)cc1` [pyrimethamine], for which the “effect against ring and trophozoite stages” value is reported as “ineffective”.

In general, IC50 refers to the midpoint of a concentration-inhibition curve.
